This note sets out measurements from ChEMBL document CHEMBL3120088, “Discovery of selective small molecule type III phosphatidylinositol 4-kinase alpha (PI4KIIIα) inhibitors as anti hepatitis C (HCV) agents” (J Med Chem, 2014).

The test system of series [1] is Hepatitis C virus. In words: Antiviral activity against Hepatitis C virus genotype 1a expressed in ET cells after 48 hrs by luciferase reporter gene assay. The note with it: for pIC50: et. The class given is functional, organism-based, Hepacivirus hominis, subtype 1a.
A short description of series [2]: (§1) Half life in Sprague-Dawley rat at 5 mg/kg, po. The class given is ADME, organism-based. More on the design: dose 5 mg/kg, route oral. The following applies: Sprague-Dawley, in vivo. A digest of the protocol: (§2)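 Rats were given a single dose of compound formulated in DMSO/cyclodextrin, either intravenously at 1 mg/kg or orally at 5 mg/kg. Each parameter comes from the matching route arm. Dose-normalized AUC is expressed as h kg ng mL⁻¹ mg⁻¹.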

Series [3] deals with T1, Phosphatidylinositol 4-kinase alpha (Homo sapiens, UniProt P42356). The experiment in a line: Competitive inhibition of GST-tagged PI4K-alpha (1 to 2044) (unknown origin) in presence of ATP.
Series [4] is described as follows: (§3) Cmax in Sprague-Dawley rat at 5 mg/kg, po. The note with it: Sprague-Dawley, in vivo. The class given is ADME, organism-based. More on the design: dose 5 mg/kg, route oral. The procedure, abridged:
as §2

The nature of series [5]: Inhibition of PI3Kalpha (1 to 1068)/6xHis-tagged p85 (1 to 724) (unknown origin) using diC8-PIP2 as substrate preincubated for 30 mins followed by substrate addition measured after 45 to 60 mins. On the set-up: species or system Homo sapiens.
Series [6] deals with T1, Phosphatidylinositol 4-kinase alpha. The experiment in a line: Inhibition of GST-tagged PI4K-alpha (1 to 2044) (unknown origin) using D-myo-phosphatidylinositol as substrate preincubated for 30 mins followed by substrate addition measured after 180 mins by luminescence assay.
Target sequence in this assay (P42356 whole entry): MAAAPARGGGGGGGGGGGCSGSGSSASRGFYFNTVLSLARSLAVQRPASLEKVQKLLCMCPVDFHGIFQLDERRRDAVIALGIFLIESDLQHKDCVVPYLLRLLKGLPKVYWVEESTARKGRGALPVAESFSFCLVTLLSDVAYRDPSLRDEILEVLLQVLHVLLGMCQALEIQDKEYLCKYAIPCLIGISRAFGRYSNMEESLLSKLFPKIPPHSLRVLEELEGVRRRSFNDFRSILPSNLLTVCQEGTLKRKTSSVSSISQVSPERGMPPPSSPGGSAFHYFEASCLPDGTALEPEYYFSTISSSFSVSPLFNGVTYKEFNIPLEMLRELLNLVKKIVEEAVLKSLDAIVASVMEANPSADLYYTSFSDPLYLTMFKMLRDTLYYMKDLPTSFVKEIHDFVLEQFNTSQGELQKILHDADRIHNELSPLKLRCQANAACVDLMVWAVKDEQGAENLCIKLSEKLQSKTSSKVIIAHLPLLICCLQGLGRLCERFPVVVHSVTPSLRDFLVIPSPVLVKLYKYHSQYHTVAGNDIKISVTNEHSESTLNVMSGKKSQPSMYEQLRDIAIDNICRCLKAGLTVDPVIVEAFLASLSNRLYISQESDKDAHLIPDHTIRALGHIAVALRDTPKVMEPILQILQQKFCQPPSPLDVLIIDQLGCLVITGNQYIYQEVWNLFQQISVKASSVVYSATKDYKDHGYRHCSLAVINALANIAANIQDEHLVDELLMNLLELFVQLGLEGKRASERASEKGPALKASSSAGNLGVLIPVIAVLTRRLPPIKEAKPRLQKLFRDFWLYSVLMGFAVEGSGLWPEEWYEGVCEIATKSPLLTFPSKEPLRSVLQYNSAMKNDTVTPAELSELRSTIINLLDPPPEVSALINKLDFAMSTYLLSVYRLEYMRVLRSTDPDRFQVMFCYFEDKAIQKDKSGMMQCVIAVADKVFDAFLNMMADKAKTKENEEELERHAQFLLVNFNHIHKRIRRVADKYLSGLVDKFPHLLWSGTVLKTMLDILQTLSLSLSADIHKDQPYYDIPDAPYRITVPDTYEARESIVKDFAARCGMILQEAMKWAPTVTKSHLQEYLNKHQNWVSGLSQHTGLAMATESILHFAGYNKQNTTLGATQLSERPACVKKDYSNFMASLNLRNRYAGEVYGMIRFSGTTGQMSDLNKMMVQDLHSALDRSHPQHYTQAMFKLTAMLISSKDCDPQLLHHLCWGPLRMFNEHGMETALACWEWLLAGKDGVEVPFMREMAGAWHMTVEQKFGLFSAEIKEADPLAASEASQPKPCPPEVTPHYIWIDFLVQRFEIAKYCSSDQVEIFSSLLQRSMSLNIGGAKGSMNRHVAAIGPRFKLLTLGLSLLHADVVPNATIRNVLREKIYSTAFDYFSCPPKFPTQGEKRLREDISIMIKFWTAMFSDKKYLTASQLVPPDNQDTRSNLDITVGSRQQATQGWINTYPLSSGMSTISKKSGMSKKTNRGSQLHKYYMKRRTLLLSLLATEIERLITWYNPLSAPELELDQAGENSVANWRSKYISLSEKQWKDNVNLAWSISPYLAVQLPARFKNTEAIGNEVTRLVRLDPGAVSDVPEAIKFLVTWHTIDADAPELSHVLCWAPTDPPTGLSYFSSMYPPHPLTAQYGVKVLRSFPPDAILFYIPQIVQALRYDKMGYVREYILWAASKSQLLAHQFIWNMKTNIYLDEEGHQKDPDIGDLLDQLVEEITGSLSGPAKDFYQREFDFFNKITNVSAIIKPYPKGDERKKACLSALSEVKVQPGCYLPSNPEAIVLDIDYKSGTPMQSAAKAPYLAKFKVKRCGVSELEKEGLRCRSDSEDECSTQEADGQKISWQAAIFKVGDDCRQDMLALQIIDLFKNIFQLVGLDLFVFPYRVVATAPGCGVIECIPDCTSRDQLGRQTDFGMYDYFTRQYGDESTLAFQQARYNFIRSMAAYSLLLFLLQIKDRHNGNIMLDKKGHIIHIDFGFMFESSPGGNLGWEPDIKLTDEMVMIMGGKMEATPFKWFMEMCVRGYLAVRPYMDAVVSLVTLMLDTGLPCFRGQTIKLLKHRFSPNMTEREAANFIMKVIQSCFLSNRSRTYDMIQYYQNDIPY
Series [7] is described as follows: Inhibition of 6xHis-tagged PI4K-beta (13 to 828) 316 to 330 deletion mutant (unknown origin) using D-myo-phosphatidylinositol as substrate preincubated for 30 mins followed by substrate addition measured after 180 mins by luminescence assay. More on the design: species or system Homo sapiens.
Series [8] deals with Hepatitis C virus. The experiment in a line: Antiviral activity against Hepatitis C virus genotype 2a expressed in human Huh-7 Lunet cells after 48 hrs by luciferase reporter gene assay. The class given is functional, organism-based, Hepacivirus hominis. The note with it: for pIC50: huh-7. On the technique in general: In a reporter assay the amount or activity of a reporter protein is the signal.

Series [9] deals with Hepatitis C virus. The experiment in a line: Antiviral activity against Hepatitis C virus genotype 1b expressed in ET cells after 48 hrs by luciferase reporter gene assay. The class given is functional, organism-based, Hepacivirus hominis. The note with it: for pIC50: et.
A short description of series [10]: Inhibition of PI3Kdelta (1 to 1044)/6xHis-tagged p85 (1 to 724) (unknown origin) using diC8-PIP2 as substrate preincubated for 30 mins followed by substrate addition measured after 45 to 60 mins. More on the design: species or system Homo sapiens.
Series [11] is described as follows: (§4) Tmax in Sprague-Dawley rat at 5 mg/kg, po. On the set-up: dose 5 mg/kg, route oral. The class given is ADME, organism-based. The note with it: Sprague-Dawley, in vivo. A digest of the protocol: as §2
Series [12] is described as follows: AUC in Sprague-Dawley rat at 5 mg/kg, po. The class given is ADME, organism-based. More on the design: dose 5 mg/kg, route oral. The following applies: plasma. The procedure, abridged: as §2
Series [13] is described as follows: (§5) Oral bioavailability in Sprague-Dawley rat at 5 mg/kg. The class given is ADME, organism-based. The following applies: Sprague-Dawley, in vivo. The procedure, abridged:
as §2

The target in series [14] is Phosphatidylinositol 4,5-bisphosphate 3-kinase catalytic subunit gamma isoform (Homo sapiens, UniProt P48736).
Series [15] can be described thus: Inhibition of PI3Kbeta (1 to 1070)/6xHis-tagged p85 (1 to 724) (unknown origin) using diC8-PIP2 as substrate preincubated for 30 mins followed by substrate addition measured after 45 to 60 mins. More on the design: species or system Homo sapiens.
A short description of series [16]: Toxicity in mouse after 14 days. The class given is organism-based. The following applies: in vivo. The procedure, abridged: (§6)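 Mouse repeat-dose toxicity study: 40 mg/kg/day given daily for 14 days. Endpoints were morbidity, mortality, test-article-related changes in stomach, thymus and spleen, and clinical pathology parameters.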
The subject of series [17] is Rattus norvegicus. Described as §1. The class given is ADME, organism-based. On the set-up: dose 5 mg/kg, route oral. The note with it: in vivo. The procedure, abridged:
as §2

The test system of series [18] is Rattus norvegicus. The description is as §3. The class given is ADME, organism-based. More on the design: dose 5 mg/kg, route oral. The note with it: in vivo. A digest of the protocol: as §2
Series [19] concerns Mus musculus. The experiment in a line: Toxicity in mouse assessed as pathological changes in stomach at 40 mg/kg/day. The class given is organism-based. The following applies: in vivo. A digest of the protocol: as §6
In series [20] the test system is Rattus norvegicus. The experiment in a line: Half life in Sprague-Dawley rat at 1 mg/kg, iv. The class given is ADME, organism-based. More on the design: dose 1 mg/kg, route intravenous. The note with it: in vivo. A digest of the protocol:
as §2

Series [21] concerns Rattus norvegicus. In words: (§7) Volume of distribution at steady state in Sprague-Dawley rat at 1 mg/kg, iv. The class given is ADME, organism-based. More on the design: dose 1 mg/kg, route intravenous. The following applies: in vivo. A digest of the protocol: as §2
Series [22] has as its system Mus musculus. The experiment in a line: Toxicity in mouse assessed as mortality at 40 mg/kg/day. The class given is organism-based. The note with it: in vivo. The procedure, abridged: as §6
Series [23] deals with Rattus norvegicus. In words: Dose normalized AUC in Sprague-Dawley rat at 5 mg/kg, po. The class given is ADME, organism-based. More on the design: dose 5 mg/kg, route oral. The note with it: in vivo. The procedure, abridged:
as §2

Series [24] deals with Rattus norvegicus. The experiment in a line: Dose normalized AUC in Sprague-Dawley rat at 1 mg/kg, iv. The class given is ADME, organism-based. On the set-up: dose 1 mg/kg, route intravenous. The following applies: in vivo. A digest of the protocol:
as §2

Series [25] has as its system Mus musculus. In words: Toxicity in mouse assessed as morbidity at 40 mg/kg/day. The class given is organism-based. The note with it: in vivo. A digest of the protocol: as §6
Series [26] deals with Mus musculus. In words: Toxicity in mouse assessed as pathological changes in thymus at 40 mg/kg/day. The class given is organism-based. The following applies: in vivo. The procedure, abridged:
as §6

In series [27] the test system is Rattus norvegicus. The series is described as §4. The class given is ADME, organism-based. On the set-up: dose 5 mg/kg, route oral. The note with it: in vivo. A digest of the protocol:
as §2

Series [28] has as its system Rattus norvegicus. The description is as §5. The class given is ADME, organism-based. The note with it: in vivo. A digest of the protocol: as §2
Series [29] relates to Mus musculus. The experiment in a line: Toxicity in mouse assessed as pathological changes in spleen at 40 mg/kg/day. The class given is organism-based. The note with it: in vivo. A digest of the protocol:
as §6

Series [30] in a line: Thermodynamic stability of the compound in DMSO assessed as decomposition at 80 degC after 6 days. The class given is physicochemical. The note with it: 144 h.
The nature of series [31]: as §7. The note with it: Sprague-Dawley, in vivo, read-out: Vdss. The class given is ADME, organism-based. On the set-up: dose 1 mg/kg, route intravenous. The procedure, abridged:
as §2

A short description of series [32]: Clearance in Sprague-Dawley rat at 1 mg/kg, iv. More on the design: dose 1 mg/kg, route intravenous. The following applies: in vivo. The class given is ADME, organism-based. A digest of the protocol:
as §2

A short description of series [33]: Thermodynamic stability of the compound in DMSO assessed as interconversion at 80 degC after 6 days. The class given is physicochemical. The note with it: 144 h.
Setting [34] is: Hepatitis C virus, genotype 1b, ET, 48 h.

The source made the active and inactive calls.

Chain of Phosphatidylinositol 4,5-bisphosphate 3-kinase catalytic subunit gamma isoform (P48736 whole entry, canonical isoform): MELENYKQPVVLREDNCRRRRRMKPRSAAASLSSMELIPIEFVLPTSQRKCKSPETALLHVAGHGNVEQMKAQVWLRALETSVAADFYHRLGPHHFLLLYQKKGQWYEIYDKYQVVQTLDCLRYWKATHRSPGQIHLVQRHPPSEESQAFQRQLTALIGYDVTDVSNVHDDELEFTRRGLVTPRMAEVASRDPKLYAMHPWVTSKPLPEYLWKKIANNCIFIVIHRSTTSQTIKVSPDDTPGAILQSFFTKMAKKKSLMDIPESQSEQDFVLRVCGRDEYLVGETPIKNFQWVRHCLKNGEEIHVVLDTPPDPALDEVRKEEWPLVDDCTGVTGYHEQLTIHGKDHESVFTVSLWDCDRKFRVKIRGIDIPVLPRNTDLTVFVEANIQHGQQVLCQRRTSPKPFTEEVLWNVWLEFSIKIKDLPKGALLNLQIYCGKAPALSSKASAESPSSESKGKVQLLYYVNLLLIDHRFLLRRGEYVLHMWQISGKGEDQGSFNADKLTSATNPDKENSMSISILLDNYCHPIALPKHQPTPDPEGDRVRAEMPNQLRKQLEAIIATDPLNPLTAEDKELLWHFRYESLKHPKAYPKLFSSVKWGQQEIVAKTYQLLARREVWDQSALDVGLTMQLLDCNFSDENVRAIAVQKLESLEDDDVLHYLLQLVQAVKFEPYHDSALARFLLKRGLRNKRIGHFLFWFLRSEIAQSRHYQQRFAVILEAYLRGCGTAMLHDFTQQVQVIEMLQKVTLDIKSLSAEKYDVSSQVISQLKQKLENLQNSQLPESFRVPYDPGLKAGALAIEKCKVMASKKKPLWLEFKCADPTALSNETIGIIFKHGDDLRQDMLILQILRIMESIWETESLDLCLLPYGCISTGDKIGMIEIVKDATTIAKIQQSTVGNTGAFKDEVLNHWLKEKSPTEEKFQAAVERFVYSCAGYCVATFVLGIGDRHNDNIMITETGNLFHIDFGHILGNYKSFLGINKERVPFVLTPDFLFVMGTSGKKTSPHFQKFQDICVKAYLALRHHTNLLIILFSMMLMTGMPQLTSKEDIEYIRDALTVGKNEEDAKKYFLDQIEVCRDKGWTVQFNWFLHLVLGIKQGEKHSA

As a reminder, the EC50 is the concentration needed to bring the measured effect to its halfway point. What is called half-life is the time needed for the level to fall by half in the phase considered. Read a high half-life as slow decline. What is called Cmax is the peak of the concentration-time curve. The pIC50 is −log10 of the IC50, conventionally taken in molar units. One may read the IC50 as the midpoint of a concentration-inhibition curve. Higher therefore signals lower potency. The term Tmax denotes the time at which the peak concentration occurs. As usually defined, the AUC is the area under the concentration-time curve, a measure of exposure. The low end stands for low exposure, the high end for high exposure. In general, bioavailability refers to dose-corrected exposure relative to a reference, in per cent. As for `COc1ncc(-c2ccc3nc(N)c(-c4ccc(N5CCOCC5)cc4)cc3c2)cc1NS(=O)(=O)c1ccc(F)cc1F`, the EC50 was 31.6 nM in series [1] (Hepatitis C virus, subtype 1a, ET, 48 h); 20 nM in [8] (Hepatitis C virus, genotype 2a, Huh-7, 48 h); 3.98 nM in series [9] (setting [34]). This molecule gave a half-life in series [2] of 2.39 h. In addition, in series [3], the inhibition result is “Active”. The molecule further displayed a Cmax in series [4] of 1390 ng/mL. Further, the pIC50 is on record as 5.6 in [5], 5.5 in series [7], 6.2 in series [10] and 5 in [15]. The 50% inhibitory concentration (IC50) in series [6] is 39.8 nM; in series [14], 631 nM. Also, in series [11], the time of peak concentration (Tmax) amounted to 0.67 h. In series [12], the exposure (AUC) came out at 5000 ng·h/mL. This molecule returned a bioavailability in series [13] of 38%.
A word on the Vdss: it is a proportionality between amount in the body and measured concentration, not a real space. A low value points to little distribution into tissue. In turn, `COc1ncc(-c2ccc3nc(N)n(-c4ccccc4C(F)(F)F)c(=O)c3c2)cc1S(=O)(=O)Nc1ccc(F)cc1F` (atropisomer aS) had an MTD at 336 h in [16] of 50 mg/kg. For the same molecule, the negative-log IC50 (pIC50) in series [1] was determined as 7.9; in [5], 5.6; in [7], 6; in series [8] it was 7.9; in [9], 8.6; in series [10], 5.6. Also, in [15], the negative-log IC50 (pIC50) stood at 5.1. For the same molecule, the t1/2 in series [17] is 4 h; in series [20] it was 1.3 h. For the same molecule, in series [18], the maximum concentration (Cmax) stood at 1556 ng/mL. In addition, the Activity entry in series [19], in series [22], in series [25], in [26] and in [29] was “Toxic” each time. Moreover, the Vdss in series [21] is 0.34 L/kg. Also, the IC50 in series [6] is 5.01 nM; in series [14] it was 2510 nM. Moreover, the AUC/dose in series [23] was found to be 3626 kg·ng·h/mL/mg; in [24], 3695 kg·ng·h/mL/mg. The Tmax in series [27] came to 4.25 h. The molecule also showed a F in series [28] of 98%.
The term clearance denotes the volume of plasma or blood freed of the substance per unit of time. High values mean a high capacity for elimination, low ones a low capacity for elimination. Take `COc1ncc(-c2ccc3nc(N)n(-c4ccccc4C(F)(F)F)c(=O)c3c2)cc1S(=O)(=O)Nc1ccc(F)cc1F` (atropisomer aR): the Stability result in series [30] and in series [33] was “Stable” in each case. Besides, the pIC50 turned out to be 6.9 in series [1]; 5.5 in series [5]; 5.3 in [7]; 7.1 in [8]; 7.8 in [9]; 5 in [10]. The molecule also gave a pIC50 in series [15] of 4.8. The same molecule gave a half-life in [2] of 2.7 h. This molecule also returned a Cmax in [18] of 4429 ng/mL. In series [20], this molecule displayed a t1/2 of 3.5 h. The Vd in series [31] came to 0.55 L/kg. Moreover, the concentration for half-maximal inhibition (IC50) is 126 nM in series [6] and 3160 nM in series [14]. Moreover, the clearance in [32] turned out to be 2.5 mL/min/kg. Besides, the AUC/dose in series [23] came out at 9985 kg·ng·h/mL/mg; in series [24], 7113 kg·ng·h/mL/mg. In addition, in series [11], the Tmax came to 3 h. Further, the bioavailability in series [13] was greater than 100%.
Molecule `COc1ncc(-c2ccc3nc(N)n(-c4ccccc4)c(=O)c3c2)cc1NS(=O)(=O)c1ccc(F)cc1F` had a half-life in [2] of 6.7 h. In addition, in [4], the highest concentration (Cmax) is 3580 ng/mL. The negative-log IC50 (pIC50) is listed as 8.2 in series [5], 7.2 in [7], 8.2 in series [10] and 7 in series [15]. For the same molecule, the results for the IC50 in [6], in [9] (setting [34]) and in [14] were 1.58 nM, 0.501 nM and 3.98 nM, respectively. In addition, the time of peak concentration (Tmax) in series [11] amounted to 6 h. In [12], this molecule gave an area under the curve (AUC) of 60200 ng·h/mL. Moreover, the bioavailability in series [13] is 60%.
